Measured values reported in ChEMBL document CHEMBL1177835, “A note to the biological activity of benzoxazine derivatives containing the thioxo group” (Eur J Med Chem, 2010).
Converted amounts (≈) assume the structure as drawn.

Tests used:
Mycobacterium kansasii [1] = test: Antimycobacterial activity against Mycobacterium kansasii CNCTC My 235/80 after 14 days by microdilution method; type: functional; settings: CNCTC My 235/80, 336 h
How it was run: (§1)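 Dilution micromethod for MIC; compounds added to medium as DMSO solutions. Each strain also inoculated onto Löwenstein–Jensen medium to control inoculum sterility and growth. Strain 6509/96 is a clinical isolate; CNCTC strains from the Czech national type culture collection.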

[2] = system: Mycobacterium tuberculosis; test: Antimycobacterial activity against Mycobacterium tuberculosis CNCTC My 331/88 after 14 days by microdilution method; type: functional; settings: CNCTC My 331/88, 336 h
How it was run: (§2)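 MIC determined by a dilution micromethod. Strains came from the Czech National Collection of Type Cultures, Prague. Compounds were added to the medium as DMSO solutions. Each inoculum was also plated in parallel on Löwenstein–Jensen medium to check its sterility and growth. The M. avium strain is identical with ATCC 25291 and resistant to INH.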

Mycobacterium avium [3] = test: Antimycobacterial activity against Mycobacterium avium CNCTC My 330/88 after 21 days by microdilution method; type: functional; settings: CNCTC My 330/88, 504 h; how it was run: as §2
Mycobacterium kansasii [4] = test: Antimycobacterial activity against Mycobacterium kansasii 6509/96 after 14 days by microdilution method; type: functional; settings: for MIC: 6509/96, 336 h; how it was run: as §1
Mycobacterium kansasii [5] = test: Antimycobacterial activity against Mycobacterium kansasii 6509/96 after 21 days by microdilution method; type: functional; settings: 6509/96, 504 h; how it was run: as §1
HUVEC = test: Antiproliferative activity against HUVEC after 72 hrs by using methylene blue staining; type: cell-based; settings: human
How it was run: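 HUVEC in culture medium with ultraglutamine, gentamicin, 10% heat-inactivated FBS, 37 °C. Harvested in log phase by trypsinization; about 10,000 cells/well. Compounds in DMSO, diluted in DMEM, incubated 72 h at 37 °C, 5% CO2. Cells then glutaraldehyde-fixed, stained with 0.05% methylene blue for 15 min, eluted with 0.33 N HCl, OD 660 nm. GI50 taken at 50% intersection versus untreated control.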

[6] = system: Mycobacterium tuberculosis; test: Antimycobacterial activity against Mycobacterium tuberculosis CNCTC My 331/88 after 21 days by microdilution method; type: functional; settings: CNCTC My 331/88, 504 h; how it was run: as §2
K562 = test: Antiproliferative activity against human K562 cells after 72 hrs by celltiter-blue assay; type: functional, cell-based
How it was run: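 K-562 grown in RPMI 1640 with ultraglutamine, gentamicin, 10% heat-inactivated FBS at 37 °C; about 10,000 cells/well. Compounds dissolved in DMSO and diluted in DMEM, incubated 72 h at 37 °C, 5% CO2. Viability read by CellTiter-Blue resazurin reduction. GI50 taken where the dose-response curve crosses 50% of untreated control.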

HeLa = test: Cytotoxicity against human HeLa cells after 72 hrs by using methylene blue staining; type: functional, cell-based
How it was run: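 HeLa cells in RPMI 1640 with supplements, preincubated 48 h without compound. Compound dilutions were then applied to subconfluent monolayers for 72 h at 37 °C, 5% CO2. Cells were glutaraldehyde-fixed, stained with 0.05% methylene blue, eluted with 0.33 N HCl and read at OD 660 nm. CC50 taken at 50% intersection versus negative control.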

Mycobacterium avium [7] = test: Antimycobacterial activity against Mycobacterium avium CNCTC My 330/88 after 14 days by microdilution method; type: functional; settings: CNCTC My 330/88, 336 h; how it was run: as §2
Mycobacterium kansasii [8] = test: Antimycobacterial activity against Mycobacterium kansasii CNCTC My 235/80 after 21 days by microdilution method; type: functional; settings: CNCTC My 235/80, 504 h; how it was run: as §1

| SMILES | MIC (Mycobacterium kansasii [1]) [µM] | MIC [2] [µM] | MIC (Mycobacterium avium [3]) [µM] | MIC (Mycobacterium kansasii [4]) [µM] | MIC (Mycobacterium kansasii [5]) [µM] | Activity (HUVEC) | MIC [6] [µM] | Activity (K562) | Activity (HeLa) | MIC (Mycobacterium avium [7]) [µM] | MIC (Mycobacterium kansasii [8]) [µM] | Activity (Mycobacterium kansasii [4]) |
| --- | --- | --- | --- | --- | --- | --- | --- | --- | --- | --- | --- | --- |
| O=c1oc2ccc(Cl)cc2c(=O)n1Cc1ccccc1 | 32 (≈ 9.21 µg/mL) | 62.5 (≈ 18 µg/mL) | 62.5 (≈ 18 µg/mL) | 125 (≈ 36 µg/mL) | 125 (≈ 36 µg/mL) | Toxic | 125 (≈ 36 µg/mL) | Toxic | Toxic | 32 (≈ 9.21 µg/mL) | 62.5 (≈ 18 µg/mL) | – |
| O=c1oc2ccc(Cl)cc2c(=S)n1Cc1ccc(F)cc1 | 4 (≈ 1.29 µg/mL) | 1 (≈ 0.322 µg/mL) | 4 (≈ 1.29 µg/mL) | 4 (≈ 1.29 µg/mL) | 4 (≈ 1.29 µg/mL) | Toxic | 1 (≈ 0.322 µg/mL) | Toxic | Toxic | 4 (≈ 1.29 µg/mL) | 8 (≈ 2.57 µg/mL) | – |
| O=c1oc2ccccc2c(=O)n1Cc1ccccc1 | 62.5 (≈ 15.8 µg/mL) | 32 (≈ 8.1 µg/mL) | 62.5 (≈ 15.8 µg/mL) | 62.5 (≈ 15.8 µg/mL) | 62.5 (≈ 15.8 µg/mL) | Toxic | 32 (≈ 8.1 µg/mL) | Toxic | Toxic | 32 (≈ 8.1 µg/mL) | 62.5 (≈ 15.8 µg/mL) | – |
| NNC(=O)c1ccncc1 [ISONIAZID] | > 250 | 1 (≈ 0.137 µg/mL) | > 250 | 8 (≈ 1.1 µg/mL) | 8 (≈ 1.1 µg/mL) | – | 1 (≈ 0.137 µg/mL) | – | – | > 250 | > 250 | – |
| O=c1oc2ccccc2c(=S)n1Cc1ccccc1 | 4 (≈ 1.08 µg/mL) | 1 (≈ 0.269 µg/mL) | 8 (≈ 2.15 µg/mL) | 4 (≈ 1.08 µg/mL) | 8 (≈ 2.15 µg/mL) | Toxic | 2 (≈ 0.539 µg/mL) | Toxic | Toxic | 8 (≈ 2.15 µg/mL) | 8 (≈ 2.15 µg/mL) | – |
| O=c1oc2ccc(Br)cc2c(=O)n1Cc1ccccc1 | 62.5 (≈ 20.8 µg/mL) | 62.5 (≈ 20.8 µg/mL) | 62.5 (≈ 20.8 µg/mL) | 62.5 (≈ 20.8 µg/mL) | 125 (≈ 41.5 µg/mL) | Toxic | 62.5 (≈ 20.8 µg/mL) | Toxic | Toxic | 62.5 (≈ 20.8 µg/mL) | 125 (≈ 41.5 µg/mL) | – |
| S=c1oc2ccc(Br)cc2c(=S)n1Cc1ccccc1 | 8 (≈ 2.91 µg/mL) | 1 (≈ 0.364 µg/mL) | 8 (≈ 2.91 µg/mL) | 4 (≈ 1.46 µg/mL) | 8 (≈ 2.91 µg/mL) | – | 2 (≈ 0.729 µg/mL) | – | – | 8 (≈ 2.91 µg/mL) | 8 (≈ 2.91 µg/mL) | – |
| S=c1oc2c(Cl)cc(Cl)cc2c(=S)n1Cc1ccc(Cl)c(Cl)c1 | 62.5 (≈ 26.4 µg/mL) | 32 (≈ 13.5 µg/mL) | 62.5 (≈ 26.4 µg/mL) | 62.5 (≈ 26.4 µg/mL) | 62.5 (≈ 26.4 µg/mL) | – | 32 (≈ 13.5 µg/mL) | – | – | 62.5 (≈ 26.4 µg/mL) | 62.5 (≈ 26.4 µg/mL) | – |
| O=c1oc2ccc(Cl)cc2c(=O)n1Cc1ccc(F)cc1 | 62.5 (≈ 19.1 µg/mL) | 32 (≈ 9.78 µg/mL) | 32 (≈ 9.78 µg/mL) | – | 125 (≈ 38.2 µg/mL) | Toxic | 32 (≈ 9.78 µg/mL) | Toxic | Toxic | 32 (≈ 9.78 µg/mL) | 62.5 (≈ 19.1 µg/mL) | Toxic |
| O=c1oc2ccccc2c(=S)n1Cc1ccc(Cl)c(Cl)c1 | 2 (≈ 0.676 µg/mL) | 1 (≈ 0.338 µg/mL) | 1 (≈ 0.338 µg/mL) | 2 (≈ 0.676 µg/mL) | 4 (≈ 1.35 µg/mL) | Toxic | 1 (≈ 0.338 µg/mL) | Toxic | Toxic | 1 (≈ 0.338 µg/mL) | 4 (≈ 1.35 µg/mL) | – |
| S=c1oc2ccc(Br)cc2c(=S)n1Cc1ccc(Cl)c(Cl)c1 | 16 (≈ 6.93 µg/mL) | 4 (≈ 1.73 µg/mL) | 16 (≈ 6.93 µg/mL) | 16 (≈ 6.93 µg/mL) | 32 (≈ 13.9 µg/mL) | – | 8 (≈ 3.47 µg/mL) | – | – | 16 (≈ 6.93 µg/mL) | 32 (≈ 13.9 µg/mL) | – |
| O=c1oc2ccc(Br)cc2c(=S)n1Cc1ccccc1 | 8 (≈ 2.79 µg/mL) | 1 (≈ 0.348 µg/mL) | 8 (≈ 2.79 µg/mL) | 4 (≈ 1.39 µg/mL) | 8 (≈ 2.79 µg/mL) | Toxic | 2 (≈ 0.696 µg/mL) | Toxic | Toxic | 8 (≈ 2.79 µg/mL) | 8 (≈ 2.79 µg/mL) | – |
| Fc1ccc(Cn2c(=S)oc3ccc(Cl)cc3c2=S)cc1 | 8 (≈ 2.7 µg/mL) | 1 (≈ 0.338 µg/mL) | 16 (≈ 5.41 µg/mL) | 8 (≈ 2.7 µg/mL) | 16 (≈ 5.41 µg/mL) | – | 2 (≈ 0.676 µg/mL) | – | – | 8 (≈ 2.7 µg/mL) | 16 (≈ 5.41 µg/mL) | – |
